Hits are enriched below; roughly 0.7% of the tested compounds scored in any of these assays.
procasp7 counter – counter-screen: procaspase-7 (human) activation. 0.093% of 330,000 active. AID 463210. activation, % at 8.5 µM. recombinant procaspase-7, Ac-DEVD-pNA absorbance 405 nm; D23A/D198A/D206A triple mutant, cannot self-cleave; scale: DMSO 0, 5 µM enzyme 100. P55210;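 active = percent activation above the screen-wide mean plus 3 SD, cut at about 25% in these data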
Target sequence (P55210 whole entry D23A/D198A/D206A): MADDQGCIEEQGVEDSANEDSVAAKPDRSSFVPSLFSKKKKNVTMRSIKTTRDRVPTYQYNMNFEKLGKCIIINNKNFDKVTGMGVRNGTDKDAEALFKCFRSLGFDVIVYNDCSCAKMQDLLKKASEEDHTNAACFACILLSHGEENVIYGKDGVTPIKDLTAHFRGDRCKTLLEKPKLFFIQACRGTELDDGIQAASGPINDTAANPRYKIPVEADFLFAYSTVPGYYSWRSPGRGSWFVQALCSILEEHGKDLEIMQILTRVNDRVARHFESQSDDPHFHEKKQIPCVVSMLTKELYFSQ
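Assay system – Uncleavable procaspase-7 mutant enzyme · Quantity – 2 µM procaspase-7 mutant as dispensed · Times – 1 h preincubation, 2 h reaction · Dosing – single nominal 8.5 µM compound dose, 0.8% DMSO final · Buffer or medium – Zinc-free 50 mM HEPES buffer, pH 7.4, with NaCl and Triton X-100 · Detection – Epi-absorbance of released pNA at 405 nm, two timepoints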
FXN GAA850 act – frataxin GAA850 promoter activation. HEK293 lucGAA850 FXN promoter luciferase reporter, 24 h; percent of 10 µM SAHA response. activation, % at 6 µM. 0.56% of 360,000 active. AID 540364;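 active = activation above the average of all compounds screened plus 3 SD, cutoff fixed separately per campaign, cut at about 7.5% in these data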;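 also: 0% = DMSO wells and 100% = 10 µM SAHA wells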
procasp3 activ – activators of human procaspase-3 | P42574 | recombinant procaspase-3 D3A, Ac-DEVD-pNA absorbance 405 nm | activation, % at 8.5 µM | 0.11% of 330,000 active;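 active = activation above the mean of all tested compounds plus 3 SD, cut at about 21% in these data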;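 also: 0% = DMSO alone and 100% = DMSO wells spiked with extra 5 µM PC-3 D3A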
Target sequence (P42574 whole entry D9A/D28A/D175A): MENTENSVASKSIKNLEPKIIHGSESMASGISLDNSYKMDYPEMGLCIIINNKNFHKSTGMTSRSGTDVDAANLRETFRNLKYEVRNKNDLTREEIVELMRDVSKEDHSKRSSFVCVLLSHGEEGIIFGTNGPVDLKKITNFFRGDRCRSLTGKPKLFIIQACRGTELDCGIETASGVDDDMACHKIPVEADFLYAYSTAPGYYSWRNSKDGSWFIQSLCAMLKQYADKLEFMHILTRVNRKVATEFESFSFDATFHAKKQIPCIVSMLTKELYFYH
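Evaluation: percent activation relative to control range; Material: Procaspase-3 D3A mutant, all three cleavage aspartates alanine; Compound: single dose, 8.5 µM nominal compound, 0.8% DMSO; Replication: one well per compound; Signal: absorbance at 405 nm, 0 and 120 min; Schedule: 1 h preincubation plus 2 h reaction at 25 °C.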
PC3 dual counter – counter-screen: procaspase-3 (human) activation; shares compounds with procasp7 counter; recombinant PC-3 D3A, Ac-DEVD-pNA absorbance 405 nm; aspartates 9, 28, 175 changed to alanine; 100% = enzyme control; activation, % at 8.5 µM; 290 tested, under 10 active; AID 493114;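 active = mean percent activation across triplicates above a set limit taken from the earlier primary procaspase-3 screen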;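 also: 0% = DMSO wells and 100% = DMSO wells with 5 µM added PC-3 D3A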
Procasp7 act – activates human procaspase-7, confirming dual procaspase activators | shares compounds with procasp7 counter | recombinant procaspase-7, Ac-DEVD-pNA absorbance 405 nm; D23A/D198A/D206A mutant that cannot self-cleave | activation, % at 8.5 µM | 290 tested, under 10 active;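 active = mean activation above a set limit carried over from the earlier primary screen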;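 also: 0% = DMSO only and 100% = DMSO with added 5 µM PC-7 enzyme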
Starred values were filed as active, the others as inactive; nt = no result given.

SMILES	procasp7 counter	FXN GAA850 act	procasp3 activ	PC3 dual counter	Procasp7 act
O=c1oc2cc(O)ccc2c2ccccc12	-4	-1	-3	nt	nt
NC(=O)c1nsc(C(=O)N(c2ccccc2F)C(C(=O)NCc2ccccc2)c2ccc(O)cc2)c1N (stereo unspecified)	34*	-9	18	-28	-36
CC(OC(=O)CCCN=C1NS(=O)(=O)c2ccccc21)C(=O)Nc1ccc(F)cc1Cl (stereo unspecified)	3	-1	-4	nt	nt
COc1ccc(NC2=CC(=O)CC(c3ccccc3)C2)cc1 (stereo unspecified)	26*	1	18	0	-2
COCc1cc(C)nc2sc(C(=O)Nc3ccccc3Br)c(N)c12	36*	5	6	-29	-35
Cc1ccc(C(=O)NCc2ccc3c(c2)OCO3)cc1Cl	-13	4	6	nt	nt
CCOc1ccc(Nc2ncnc3c2cnn3Cc2ccccc2)cc1	4	0	-7	nt	nt
Nc1ccccc1-c1nc2ccccc2c(=O)o1	34*	0	27*	-30	-36
CCOC(=O)c1cc(-c2ccc3c(c2)OCCO3)nc2c1c(C)nn2CCC#N	54*	2	25*	-29	-35
COc1ccc(CCN2CC(C(=O)NCc3cccc(F)c3)CCC2=O)cc1 (stereo unspecified)	nt	0	nt	nt	nt
CC(CCc1ccccc1)NCc1ccncc1 (stereo unspecified)	-13	1	1	nt	nt
COC(=O)c1ccc(COc2ccc(C(C)(C)C)cc2)o1	-3	5	9	nt	nt
N#Cc1cc2c(nc1SCc1ccc(Cl)nc1)CCCCC2	9	2	-1	nt	nt
CCOc1ccc(S(=O)(=O)N(CC)CC(=O)NCc2cccnc2)cc1	0	1	2	nt	nt
CN(C)c1nc(-c2ccccc2)c2cnn(Cc3ccccc3)c2n1	34*	1	18	-29	-36
CCN1C(=O)[C@H]2[C@@H](c3ccc(C)cc3)N3C(=O)N(c4cccc(C)c4)C(=O)[C@@]3(Cc3ccccc3)[C@H]2C1=O	-5	-2	-5	nt	nt
CCOc1ccc2nc(-c3cc(NC(C)=O)ccc3O)sc2c1	31*	4	5	2	-1
Cc1ccc2nc(NCc3ccccc3)c(C#N)cc2c1	52*	0	9	-30	-35
CC[C@H](C)[C@H](NS(=O)(=O)c1ccc(C)cc1)C(=O)N1CCC(C(=O)N[C@@H](C)C(=O)O)CC1	5	1	-5	nt	nt
CCNC(=O)C1(C)CCN(Cc2ccccc2-c2ccccc2)C1 (stereo unspecified)	nt	-1	nt	nt	nt
OC[C@@H]1[C@@H](c2ccccc2)C(c2ccc(F)cc2)=NN1c1ccccc1	29*	1	16	-29	-35
COc1ccc2oc(C(=O)OCC(=O)Nc3cc(S(=O)(=O)N4CCOCC4)ccc3C)c(C)c2c1	1	0	1	nt	nt
COc1cc(/C=C/C(=O)Nc2nnc(C(C)(C)C)s2)cc(OC)c1OC	-18	2	-17	nt	nt
CCCOc1ccc(N2C(=O)CC(N3CCN(C(=O)c4ccco4)CC3)C2=O)cc1 (stereo unspecified)	16	-3	-2	nt	nt
CC(Cc1nnc(SCC(=O)O)n1N)c1ccccc1 (stereo unspecified)	-14	1	-2	nt	nt
SMILES	procasp7 counter	FXN GAA850 act	procasp3 activ	PC3 dual counter	Procasp7 act
O=C(COc1ccc(F)cc1Cl)Nc1cccc(S(=O)(=O)N2CCCC2)c1	-7	0	-13	nt	nt
Oc1c(Cl)cc(Cl)cc1/C=N/NC(=S)NC1CC2C=CC1C2 (stereo unspecified)	40*	0	43*	-30	-34
COc1ccc(-c2cc(C(=O)OCC(=O)NC(C)C)c3ccccc3n2)cc1	27*	-1	38*	-17	-12
CCN1CCN(c2nc(Nc3ccc(NC(C)=O)cc3)nc(Nc3ccc(NC(C)=O)cc3)n2)CC1	2	-6	1	nt	nt
C=CCN(C(=O)CCC(=O)Nc1cc(C)on1)C(C(=O)NC(C)(C)CC)c1cccc(OC)c1OC (stereo unspecified)	6	0	8	nt	nt
COC(=O)C(CC(C)C)NC(=O)c1ccc([N+](=O)[O-])c(C)c1 (stereo unspecified)	5	2	3	nt	nt
CCc1nc(SCC(=O)NC2CC2)c2c(C)c(C)sc2n1	3	2	8	nt	nt
CC12CN3CC(C)(CN(C1)C3c1ccc3c(c1)OCO3)C2O (stereo unspecified)	-1	1	-1	nt	nt
COc1ccc(C2C3=C(CC(C)(C)CC3=O)Nc3c2c(=O)[nH]c(=O)n3Cc2ccccc2)cc1OC (stereo unspecified)	26*	-4	12	-27	-34
CC(O)(c1cccc(F)c1)c1nc(-c2ccc(S(C)(=O)=O)cc2)cs1 (stereo unspecified)	nt	1	nt	nt	nt
CC(C)OC(=O)CC(=O)CSc1nc2c(cc1C#N)CCCCCC2	75*	3	62*	-29	-27
O=[N+]([O-])c1ccc(Nc2c3ccccc3nc3ccccc23)cc1	nt	5	nt	nt	nt
Oc1ccccc1C1=NN(c2ccccc2)C(c2ccc(F)cc2)C1 (stereo unspecified)	nt	1	nt	nt	nt
Cc1ccc(S(=O)(=O)N2CCN(C(=O)CNC(=O)c3ccc(Cl)cc3)CC2)cc1	-3	1	4	nt	nt
CC1(c2ccccc2)CC(c2ccccc2)=Nc2ccccc2N1 (stereo unspecified)	-8	5	-2	nt	nt
CCOC(=O)C1=C(C)NC(=O)NC1c1ccc(N2CCC(c3ccccc3)=N2)cc1 (stereo unspecified)	72*	-4	31*	-30	-36
CCN(C[C@H]1N[C@@](CC)(C(=O)OC)[C@H]2C(=O)N(Cc3ccccc3)C(=O)[C@@H]12)S(=O)(=O)c1ccc(F)cc1	-20	7	-10	nt	nt
Cc1cc(C(=O)NC(CC(C)C)C(=O)O)cc(C)c1[N+](=O)[O-] (stereo unspecified)	26*	-1	10	3	1
COc1ccc(-c2csc(Nc3ncccc3C)n2)cc1OC	0	4	0	nt	nt
O=C(COC(=O)c1ccc(F)c(S(=O)(=O)N2CCOCC2)c1)Nc1ccc(Cl)cn1	nt	-3	nt	nt	nt
Cc1ccc(/C([O-])=C(/C(=S)NCCN2CCOCC2)[n+]2ccccc2)cc1[N+](=O)[O-]	-16	2	-5	nt	nt
Cc1cc(C)n(-c2nc(NC(C)(C)C)nc(NC(C)(C)C)n2)n1	6	-2	-9	nt	nt
COc1cccc(-c2cc3nc(-c4ccccc4)cc(N4CCC5(CC4)OCCO5)n3n2)c1	38*	-1	32*	-30	-37
Cc1c2ccncc2cc2c1[nH]c1ccccc12	nt	-4	nt	nt	nt
CC(C)OC(=O)c1sc2nc(-c3ccccc3)ccc2c1N	34*	-10	8	-28	-35

Screens as filed in PubChem BioAssay.
